The source made the active and inactive calls. No cut-off for these calls is given here.
Columns and labels:
Bos taurus [1] = species on record: Bos taurus; assay: Inhibition of ERK1/2 phosphorylation in BAEC at 100 uM after 24 hrs by Western blot
Procedure, shortened: (§1)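 BAECs were treated at 0, 100 or 200 µM for 24 h, then lysed in RIPA buffer with protease inhibitors. Protein was quantified by micro-BCA. Lysates were separated by SDS–PAGE and transferred to PVDF, then probed overnight at 4 °C with antibodies to cyclin D1, ERK, phospho-ERK and β-actin (loading control). Detection used HRP secondaries and ECL. Experiments were repeated at least twice.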

BAEC [2] = assay: Inhibition of stress fiber assembly in BAEC by fluorescence staining with FITC phalloidin; format: functional, cell-based; conditions: Bos taurus
Procedure, shortened: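 BAECs were grown overnight on glass coverslips, then exposed to compound for 24 h. Cells were fixed in 4% paraformaldehyde, permeabilised with 0.1% Triton X-100 and blocked with 1% BSA. F-actin was stained with FITC-phalloidin (2 µg/ml, 30 min) and imaged by confocal microscopy at 40× oil. Experiments were repeated at least twice.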

BAEC [3] = assay: Inhibition of ERK1/2 levels in BAEC at 200 uM after 24 hrs by Western blot; format: functional, cell-based; conditions: Bos taurus; procedure, shortened: as §1
BAEC [4] = assay: Inhibition of angiogenesis in BAEC assessed as inhibition of endothelial tube formation at 0.1 mM after 24 hrs; format: functional; conditions: Bos taurus
Procedure, shortened: (§2)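 BAECs were pretreated with compound for 24 h, then resuspended at 3×10⁴ cells/0.1 ml in RPMI 1640 with 10 ng/ml bFGF plus compound; controls received bFGF alone. Cells were layered on polymerised growth-factor-reduced Matrigel and incubated for 8 h at 37 °C in 5% CO₂. Tubes were counted by light microscopy in at least five fields and averaged. Each compound was tested at least twice.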

BAEC [5] = assay: Effect on cell cycle of BAEC assessed as induction of G1 phase arrest at 200 uM after 24 hrs by flow cytometer relative to control; format: functional, cell-based; conditions: Bos taurus
Procedure, shortened: (§3)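 BAECs were seeded overnight in RPMI 1640 with 10% FBS, then exposed to compound for 24 h with a DMSO control. Cells were trypsinised, washed in DPBS and fixed in 70% ethanol at −20 °C for at least 2 h. They were treated with 200 µg/ml RNase A at 25 °C for 30 min, then stained with 50 µg/ml propidium iodide at 4 °C for 30 min. DNA content of 10,000 nuclei was read by flow cytometry, and G0/G1, S and G2/M percentages were derived. Each experiment was run at least twice.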

BAEC [6] = assay: Inhibition of ERK1/2 levels in BAEC at 100 uM after 24 hrs by Western blot; format: functional, cell-based; conditions: Bos taurus; procedure, shortened: as §1
BAEC [7] = assay: Inhibition of cyclin D1 expression in BAEC at 200 uM after 24 hrs by Western blot; format: functional, cell-based; conditions: Bos taurus; procedure, shortened: as §1
[8] = (§4) Inhibition of Bacillus stearothermophilus alpha glucosidase; set-up: species or system Geobacillus stearothermophilus
Bos taurus [9] = species on record: Bos taurus; assay: Inhibition of ERK1/2 phosphorylation in BAEC at 200 uM after 24 hrs by Western blot; procedure, shortened: as §1
BAEC [10] = assay: Inhibition of angiogenesis in BAEC assessed as inhibition of endothelial tube formation at 0.2 mM after 24 hrs; format: functional; conditions: Bos taurus; procedure, shortened: as §2
BAEC [11] = assay: Decrease in FITC-labeled phytohemagglutininin-L binding to BAEC at 50 uM after 24 hrs by flow cytometer; format: functional, cell-based; conditions: Bos taurus
Procedure, shortened: (§5)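 Cultured BAECs were exposed to compound (50 µM) for 24 h, harvested and washed in DPBS. About 5×10⁵ cells were incubated in DPBS/1% BSA with 2 µg/mL FITC-labelled Con A or L-PHA for 1 h at 4 °C, washed twice, and fluorescence histograms were recorded by FACS. Each experiment was done at least twice.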

[12] = Cell cycle arrest in BAEC assessed as accumulation at S phase at 200 uM after 24 hrs by flow cytometer relative to control; format: functional, cell-based; conditions: Bos taurus; procedure, shortened: as §3
[13] = Cell cycle arrest in BAEC assessed as accumulation at G0/G1 phase at 200 uM after 24 hrs by flow cytometer relative to control; format: functional, cell-based; conditions: Bos taurus; procedure, shortened: as §3
BAEC [14] = assay: Inhibition of cyclin D1 expression in BAEC at 100 uM after 24 hrs by Western blot; format: functional, cell-based; conditions: Bos taurus; procedure, shortened: as §1
BAEC [15] = assay: Increase in FITC-labeled concanavalin A binding to BAEC at 50 uM after 24 hrs by flow cytometer; format: functional; conditions: Bos taurus; procedure, shortened: as §5
[16] = Cell cycle arrest in BAEC assessed as accumulation at G2/M phase at 200 uM after 24 hrs by flow cytometer relative to control; format: functional, cell-based; conditions: Bos taurus; procedure, shortened: as §3
[17] = system: Geobacillus stearothermophilus; assay: as §4
[18] = Growth inhibition of BAEC after 48 hrs by MTT assay; set-up: species or system Bos taurus; conditions: cattle
Procedure, shortened: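 BAECs (3×10³ per well) were seeded overnight in RPMI 1640 with 10% FBS, then given compounds at 10⁻⁶–10⁻³ M for 48 h. MTT was added to a final 0.5 mg/mL for 3 h at 37 °C. Formazan was dissolved in DMSO and read at 570 nm. Samples were run in quadruplicate, with at least two independent experiments.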

Row | SMILES | IC50 [8] [nM] | Activity (BAEC [10]) | Activity (BAEC [11]) | Activity (BAEC [15]) | other results
1 | OC[C@@H]1[C@@H](O)[C@H](O)[C@@H](O)CN1CCCCCCCCOc1cccc(-c2cnn[nH]2)c1 | 1150 | Active | inactive | Active | Activity (Bos taurus [1]): inactive; Activity (BAEC [2]): Active; Activity (BAEC [3]): inactive; Activity (BAEC [4]): inactive; Activity (BAEC [5]): Active; Activity (BAEC [6]): inactive; Activity (BAEC [7]): Active; Activity (Bos taurus [9]): inactive; Activity [12]: 3.9%; Activity [13]: 87.6%; Activity (BAEC [14]): Active; Activity [16]: 6.2%
2 | COc1cccc(-c2cnn[nH]2)c1 | – | inactive | – | – | Activity [17]: inactive
3 | OC[C@@H]1[C@@H](O)[C@H](O)[C@@H](O)CN1CCCCOc1cccc(-c2cnn[nH]2)c1 | 6070 | inactive | inactive | Active | –
4 | OC[C@H]1NC[C@H](O)[C@@H](O)[C@@H]1O [DUVOGLUSTAT] | 1670 | inactive | inactive | Active | Activity [18]: Not Active
5 | OC[C@@H]1[C@@H](O)[C@H](O)[C@@H](O)CN1CCCCCCOc1cccc(-c2cnn[nH]2)c1 | 2410 | inactive | inactive | Active | –

Reference: ChEMBL document CHEMBL1150427, “Hybrids of 1-deoxynojirimycin and aryl-1,2,3-triazoles and biological studies related to angiogenesis” (Bioorg Med Chem, 2008)
